Data: ChEMBL document CHEMBL1144747, “(Phenylpiperazinyl-butyl)oxindoles as selective 5-HT7 receptor antagonists” (J Med Chem, 2008)

How the values were obtained:
[1] = molecular target: T1, 5-hydroxytryptamine receptor 7 (Homo sapiens, UniProt P34969); test: Displacement of [3H]LSD from human recombinant 5HT7 receptor expressed in CHO cells; type: cell-based
In short: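 Cloned human 5-HT7 receptor from CHO cells, labelled with [3H]LSD; nonspecific binding with 25 µM clozapine. Stopped by filtration on PEI-soaked GF/C filters, then scintillation counting. Ki from two displacement curves of nine concentrations each, run in triplicate.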

[2] = molecular target: T1, 5-hydroxytryptamine receptor 7; test: Antagonist activity at human 5HT7A receptor expressed in CHO cells assessed as inhibition of […]-induced cAMP elevation at 1 uM; type: functional, cell-based; set-up: scale not given: the % may be the effect or the level left
In short: (§1)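 CHO cells stably expressing human 5-HT7A, cultured in F12:DMEM with 5% FCS, seeded 24 h ahead. Compounds from 1 mM DMSO stock (final DMSO 0.1%) preincubated 10 min, then 20 min with 10 nM 5-CT at 37 °C. Cells lysed, cAMP by EIA, normalized to BCA protein. The 5-CT-induced level is taken as 100%; six independent experiments.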

[3] = molecular target: T1, 5-hydroxytryptamine receptor 7; test: Antagonist activity at human 5HT7A receptor expressed in CHO cells assessed as inhibition of […]-induced cAMP elevation at 10 nM administered before […] challenge; type: functional, cell-based; set-up: scale not given: the % may be the effect or the level left; in short: as §1
[4] = molecular target: T2, 5-hydroxytryptamine receptor 1A (Rattus norvegicus) (UniProt P19327); test: Displacement of [3H]8-OH-DPAT from 5HT1A receptor in rat frontal cortex membrane at 10 nM; type: cell membranes
T2 sequence (whole entry): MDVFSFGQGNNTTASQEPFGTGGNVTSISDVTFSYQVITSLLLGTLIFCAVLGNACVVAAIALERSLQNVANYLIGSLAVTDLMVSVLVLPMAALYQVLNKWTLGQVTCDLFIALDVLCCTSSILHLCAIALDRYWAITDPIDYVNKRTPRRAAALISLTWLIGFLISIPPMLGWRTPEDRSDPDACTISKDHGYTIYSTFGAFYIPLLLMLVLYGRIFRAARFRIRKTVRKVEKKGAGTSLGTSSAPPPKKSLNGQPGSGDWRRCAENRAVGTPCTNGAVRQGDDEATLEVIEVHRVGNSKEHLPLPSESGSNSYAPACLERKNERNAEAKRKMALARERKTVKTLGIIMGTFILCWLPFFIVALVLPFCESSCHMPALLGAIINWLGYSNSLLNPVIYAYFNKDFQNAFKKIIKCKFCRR
In short: (§2)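 Rat tissue homogenized in 50 mM Tris-HCl pH 7.7, washed by repeated 40000g spins with a 10 min 37 °C incubation. Buffer: Tris-HCl, 6.66 mM CaCl2, 16.66 µM pargyline, 0.166% ascorbate. Labelled with 1.5 nM [3H]8-OH-DPAT, 45 min at 25 °C; nonspecific with 10 µM 5-HT. GF/B filtration, then scintillation counting; percent inhibition.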

[5] = tested on: Rattus norvegicus; test: Anxiolytic activity in ip dosed Wistar rat assessed as number of punished licks for 5 mins by conflict drinking test; type: functional; conditions: read-out: MED
In short: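 Modified Vogel test in male Wistar rats, 160–180 g, water-deprived 48 h and fasted 24 h. Dosed ip 30 min before test. After a 30 s free-drinking period, 600 µA, 0.6 s shocks came through the spout every 20 licks over 5 min. Punished licks counted; minimal effective dose reported.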

[6] = molecular target: T2, 5-hydroxytryptamine receptor 1A (Rattus norvegicus); test: Displacement of [3H]8-OH-DPAT from 5HT1A receptor in rat frontal cortex membrane at 0.1 uM; type: cell membranes; in short: as §2
[7] = tested on: Mus musculus; test: Anxiolytic activity in ip dosed NMRI mouse assessed as behavioral activity for 5 mins by light dark assay; type: functional; conditions: read-out: MED
In short: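 Male NMRI mice, 25–33 g, kept in a dark room and dosed ip 30 min before test, then placed in the centre of the lit area. Over 5 min, time in each area, transitions, and horizontal and vertical activity were recorded. Minimal effective dose by one-way ANOVA with Duncan's test.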

[8] = organism: Rattus norvegicus; test: Metabolic stability in rat; type: ADME, organism-based; conditions: in vitro

T1 sequence (P34969 whole entry): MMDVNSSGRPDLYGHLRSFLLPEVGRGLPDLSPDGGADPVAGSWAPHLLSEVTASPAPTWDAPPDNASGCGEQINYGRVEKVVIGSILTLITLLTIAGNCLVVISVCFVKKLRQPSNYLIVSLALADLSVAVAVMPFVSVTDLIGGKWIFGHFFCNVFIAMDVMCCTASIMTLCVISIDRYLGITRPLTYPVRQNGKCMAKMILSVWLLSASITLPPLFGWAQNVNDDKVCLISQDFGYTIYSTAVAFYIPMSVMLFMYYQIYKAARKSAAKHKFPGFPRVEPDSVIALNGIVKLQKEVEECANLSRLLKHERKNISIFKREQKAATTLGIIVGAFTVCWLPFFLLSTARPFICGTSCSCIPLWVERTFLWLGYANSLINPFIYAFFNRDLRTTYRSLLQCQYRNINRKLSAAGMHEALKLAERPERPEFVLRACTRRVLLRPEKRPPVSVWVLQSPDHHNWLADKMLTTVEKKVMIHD

Structure (SMILES)	Ki ([1]; read-out: Log Ki (converted)) [nM]	Activity [2] [%]	Activity [3] [%]	Activity [4] [%]	Ki ([1]; read-out: Ki) [nM]	minimal effective dose [5] [mg/kg]	Activity [6] [%]	minimal effective dose [7] [mg/kg]	Stability [8] [%]
COc1ccccc1N1CCN(CCCCC23CCCc4cccc(c42)NC3=O)CC1 (stereo not drawn)	2.14								
CC1CCN(CC[C@H]2CCCN2S(=O)(=O)c2cccc(O)c2)CC1		> 95	80						
CCC1(CCCCCN2CCN(c3ccc(Cl)cc3)CC2)C(=O)Nc2ccccc21 (stereo not drawn)				0	1.24	> 20	11		
CCC1(CCCCN2CCN(c3ccc(Cl)c(Cl)c3)CC2)C(=O)Nc2ccccc21 (stereo not drawn)				0	0.63	> 20	11		
CCC1(CCCCN2CCN(c3ccc(Cl)cc3)CC2)C(=O)Nc2ccc(Cl)cc21 (stereo not drawn)					3.72	> 20	0		
CCC1(CCCCN2CCN(c3ccc(Cl)cc3)CC2)C(=O)Nc2cc(F)c(Cl)cc21 (stereo not drawn)					6.99		0		
CCC1(CCCCN2CCc3ccccc3C2)C(=O)Nc2ccccc21 (stereo not drawn)		> 95			7.65	> 20	52		
CCC1(CCCCN2CCN(c3cccc(Cl)c3)CC2)C(=O)Nc2ccccc21 (stereo not drawn)		> 95	40	11	0.41	> 20	42	> 10	4
CCC1(CCCCN2CCN(c3ccc(C)c(Cl)c3)CC2)C(=O)Nc2ccccc21 (stereo not drawn)		> 95	40	0	0.66	> 20	11		
O=C1Nc2ccccc2C1CCCCN1CCN(c2cccc(Cl)c2)CC1 (stereo not drawn)		> 95	80	9	0.49	< 5	40	> 10	
CCC1(CCCCN2CCN(c3cccc(Cl)c3)CC2)C(=O)Nc2c(Cl)cc(F)cc21 (stereo not drawn)					4.75	> 20	31	> 10	
CCC1(CCCCN2CCN(c3ccc(Cl)cc3)CC2)C(=O)Nc2c(Cl)cc(F)cc21 (stereo not drawn)					5.97	> 20	0		
CCC1(CCCCN2CCN(c3cccc(Cl)c3)CC2)C(=O)Nc2cc(F)ccc21 (stereo not drawn)				11	0.67	> 20	37		
CCC1(CCCCN2CCN(c3ccccc3)CC2)C(=O)Nc2ccccc21 (stereo not drawn)				6	2.07	10	26		
CCC1(CCCCN2CCN(c3cccc(Cl)c3)CC2)C(=O)Nc2c(Cl)cc(Cl)cc21 (stereo not drawn)					9.46	> 20	7		
O=C1Nc2ccc(F)cc2C1CCCCN1CCN(c2ccc(F)cc2)CC1 (stereo not drawn)					3.4	> 10	6		40
CCC1(CCCCN2CCN(c3ccc(F)cc3)CC2)C(=O)Nc2ccc(F)cc21 (stereo not drawn)					1.5	> 20	7		
CCC1(CCCCN2CCN(c3ccccc3)CC2)C(=O)N(C)c2ccccc21 (stereo not drawn)				12	33.4	20	42		
CCC1(CCCCN2CC=C(c3ccc(F)cc3)CC2)C(=O)Nc2ccccc21 (stereo not drawn)		> 95			1.19	20	19		
CCC1(CCCCN2CCN(c3cccc(Cl)c3)CC2)C(=O)Nc2ccc(F)cc21 (stereo not drawn)					2.11	< 5	24	> 10	
